Tests used:
[1] = biological target: T1, MAP kinase-activated protein kinase 2 (Homo sapiens, UniProt P49137); experiment: Inhibition of MK2-mediated HSP27 phosphorylation in IL-1beta stimulated human SW1353 cells incubated for 30 mins prior to IL-1beta-stimulation measured after 27 mins by ELISA; format: cell-based
[2] = Cytotoxicity against human SW1353 cells after 30 mins by ATP-dependent luciferase luminescence assay; format: cell-based
[3] = biological target: T1, MAP kinase-activated protein kinase 2; experiment: Inhibition of MK2 using Acam peptide as substrate incubated for 30 mins prior to substrate addition measured after 10 mins using 100 uM ATP by DELFIA assay
[4] = biological target: T2, Cytochrome P450 3A4 (Homo sapiens, UniProt P08684); experiment: Inhibition of CYP3A4 in human liver microsomes co-incubated with testosterone; format: ADME, Microsome
T2 sequence (P08684 whole entry): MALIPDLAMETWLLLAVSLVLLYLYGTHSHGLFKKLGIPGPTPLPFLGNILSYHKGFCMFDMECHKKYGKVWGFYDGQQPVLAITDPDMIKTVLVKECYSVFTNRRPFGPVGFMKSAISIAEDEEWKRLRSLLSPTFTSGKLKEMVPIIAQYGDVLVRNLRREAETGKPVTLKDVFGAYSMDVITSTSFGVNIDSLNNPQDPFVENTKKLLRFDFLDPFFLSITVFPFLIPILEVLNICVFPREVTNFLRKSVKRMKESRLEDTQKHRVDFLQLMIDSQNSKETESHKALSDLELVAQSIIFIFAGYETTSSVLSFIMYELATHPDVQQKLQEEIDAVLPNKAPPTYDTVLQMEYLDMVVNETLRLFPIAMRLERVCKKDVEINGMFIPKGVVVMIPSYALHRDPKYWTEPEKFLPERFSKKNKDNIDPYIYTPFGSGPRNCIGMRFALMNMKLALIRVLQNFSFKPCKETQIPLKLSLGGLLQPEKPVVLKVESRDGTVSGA
In short: (§1)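 Tested against a panel of cytochrome P450 enzymes at compound concentrations up to 30 μM.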

[5] = biological target: T3, Cytochrome P450 2C9 (Homo sapiens, UniProt P11712); experiment: Inhibition of CYP2C9 in human liver microsomes co-incubated with tolbutamide; format: ADME, Microsome; in short: as §1
T3 sequence (P11712 whole entry): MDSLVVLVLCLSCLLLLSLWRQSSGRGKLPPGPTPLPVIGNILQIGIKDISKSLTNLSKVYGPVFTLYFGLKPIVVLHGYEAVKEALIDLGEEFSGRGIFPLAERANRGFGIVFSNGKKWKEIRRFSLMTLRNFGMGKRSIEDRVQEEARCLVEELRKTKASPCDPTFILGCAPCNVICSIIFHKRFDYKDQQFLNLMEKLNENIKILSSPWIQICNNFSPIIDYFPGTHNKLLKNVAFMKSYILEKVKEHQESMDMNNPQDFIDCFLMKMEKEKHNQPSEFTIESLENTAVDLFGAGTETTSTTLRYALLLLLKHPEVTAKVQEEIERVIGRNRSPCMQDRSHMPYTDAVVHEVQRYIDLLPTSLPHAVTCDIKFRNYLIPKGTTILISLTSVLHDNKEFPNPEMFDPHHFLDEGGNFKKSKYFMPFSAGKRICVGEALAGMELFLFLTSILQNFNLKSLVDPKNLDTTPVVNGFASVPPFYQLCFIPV

[6] = biological target: T2, Cytochrome P450 3A4; experiment: Inhibition of CYP3A4 in human liver microsomes using testosterone as substrate incubated for 30 mins prior to substrate addition; format: ADME, Microsome; in short: as §1
[7] = tested on: THP-1; experiment: Antiinflammatory activity in human THP1 cells assessed as inhibition of LPS-induced TNFalpha production incubated for 30 mins prior to LPS-challenge measured after 3 hrs by ELISA; format: functional, cell-based
In short: (§2)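 Human THP1 acute monocytic leukemia cells are treated with a range of compound concentrations and stimulated with LPS. Secreted TNFα or IL6 is then measured. Each data point is the average, with standard error, of duplicate samples.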

[8] = biological target: T3, Cytochrome P450 2C9; experiment: Inhibition of CYP2C9 in human liver microsomes using tolbutamide as substrate incubated for 30 mins prior to substrate addition; format: ADME, Microsome; in short: as §1
[9] = biological target: T4, Cytochrome P450 2D6 (Homo sapiens, UniProt P10635); experiment: Inhibition of CYP2D6 in human liver microsomes using dextromethorphan as substrate incubated for 30 mins prior to substrate addition; format: ADME, Microsome; in short: as §1
T4 sequence (P10635 whole entry): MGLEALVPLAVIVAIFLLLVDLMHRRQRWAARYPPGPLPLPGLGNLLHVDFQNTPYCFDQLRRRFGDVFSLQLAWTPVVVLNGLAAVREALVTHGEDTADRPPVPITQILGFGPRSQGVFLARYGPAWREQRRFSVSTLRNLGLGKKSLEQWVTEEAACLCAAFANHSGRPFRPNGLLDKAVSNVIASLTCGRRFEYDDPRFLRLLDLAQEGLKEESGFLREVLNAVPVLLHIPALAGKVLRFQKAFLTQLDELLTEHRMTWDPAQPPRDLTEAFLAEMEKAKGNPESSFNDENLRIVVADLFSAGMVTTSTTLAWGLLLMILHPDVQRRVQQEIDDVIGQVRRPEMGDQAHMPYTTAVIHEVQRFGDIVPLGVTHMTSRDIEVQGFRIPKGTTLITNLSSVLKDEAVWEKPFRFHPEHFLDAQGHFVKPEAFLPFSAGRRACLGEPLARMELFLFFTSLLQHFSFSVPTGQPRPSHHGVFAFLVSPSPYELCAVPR

[10] = tested on: SW1353; experiment: Inhibition of IL1beta-stimulated MMP13 secretion in human SW1353 cells incubated for 30 mins prior to IL1beta-stimulation measured after 24 hrs by ELISA; format: functional, cell-based
In short: (§3)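 Cells are treated with a range of compound concentrations, then stimulated with IL1-β, and secreted MMP-13 is measured. Two cell systems are used: the SW1353 line and human primary chondrocytes derived from osteoarthritis tissue. Each data point is the average, with standard error, of duplicate samples.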

[11] = biological target: T4, Cytochrome P450 2D6; experiment: Inhibition of CYP2D6 in human liver microsomes co-incubated with dextromethorphan; format: ADME, Microsome; in short: as §1
[12] = (§4) Inhibition of IL1beta-stimulated MMP13 secretion in human primary chondrocytes incubated for 30 mins prior to IL1beta-stimulation measured after 24 hrs by ELISA; format: functional, cell-based; in short: as §3
[13] = tested on: THP-1; experiment: Antiinflammatory activity in human THP1 cells assessed as inhibition of LPS-induced IL6 production incubated for 30 mins prior to LPS-challenge measured after 18 hrs by immunoabsorbent-based electrochemical luminescence assay; format: functional, cell-based; in short: as §2
[14] = biological target: Serine/threonine-protein kinase Chk1 (Homo sapiens, UniProt O14757); experiment: Inhibition of human CHK1
Sequence of Serine/threonine-protein kinase Chk1 (O14757 whole entry): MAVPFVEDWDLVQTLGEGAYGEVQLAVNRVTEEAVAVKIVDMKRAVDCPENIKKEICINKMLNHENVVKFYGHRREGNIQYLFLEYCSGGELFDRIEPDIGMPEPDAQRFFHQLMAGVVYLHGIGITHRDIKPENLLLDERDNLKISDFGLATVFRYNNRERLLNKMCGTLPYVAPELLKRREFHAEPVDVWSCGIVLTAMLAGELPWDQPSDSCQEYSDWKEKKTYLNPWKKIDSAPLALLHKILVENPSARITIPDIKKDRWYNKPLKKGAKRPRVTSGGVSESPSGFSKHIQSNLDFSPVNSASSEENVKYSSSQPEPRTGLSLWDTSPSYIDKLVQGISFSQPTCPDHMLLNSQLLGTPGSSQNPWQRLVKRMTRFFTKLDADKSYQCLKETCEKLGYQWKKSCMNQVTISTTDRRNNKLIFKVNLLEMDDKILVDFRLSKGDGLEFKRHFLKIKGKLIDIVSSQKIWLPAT

[15] = biological target: Interleukin-1 receptor-associated kinase 4 (Homo sapiens, UniProt Q9NWZ3); experiment: Inhibition of human IRAK4
[16] = biological target: Tyrosine-protein kinase Lck (Homo sapiens, UniProt P06239); experiment: Inhibition of human LCK
[17] = biological target: Hepatocyte growth factor receptor (Homo sapiens, UniProt P08581); experiment: Inhibition of human MET
[18] = biological target: Insulin-like growth factor 1 receptor (Homo sapiens, UniProt P08069); experiment: Inhibition of human IGF1R
[19] = Solubility of the compound; format: physicochemical
[20] = biological target: RAC-alpha serine/threonine-protein kinase (Homo sapiens, UniProt P31749); experiment: Inhibition of human AKT1
Sequence of RAC-alpha serine/threonine-protein kinase (P31749 whole entry, canonical isoform): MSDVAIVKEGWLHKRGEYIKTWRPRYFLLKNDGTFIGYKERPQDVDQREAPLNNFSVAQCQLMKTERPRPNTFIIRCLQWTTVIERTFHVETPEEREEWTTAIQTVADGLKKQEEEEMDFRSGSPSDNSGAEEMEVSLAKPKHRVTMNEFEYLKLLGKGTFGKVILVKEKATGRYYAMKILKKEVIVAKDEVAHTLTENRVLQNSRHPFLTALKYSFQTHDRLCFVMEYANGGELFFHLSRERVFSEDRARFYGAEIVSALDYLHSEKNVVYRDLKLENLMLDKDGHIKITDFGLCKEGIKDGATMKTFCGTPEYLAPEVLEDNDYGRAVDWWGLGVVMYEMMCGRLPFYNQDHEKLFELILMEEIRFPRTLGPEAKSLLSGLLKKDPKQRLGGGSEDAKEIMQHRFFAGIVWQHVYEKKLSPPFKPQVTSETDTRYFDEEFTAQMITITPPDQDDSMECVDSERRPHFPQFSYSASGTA

[21] = biological target: Casein kinase I isoform delta (Homo sapiens, UniProt P48730); experiment: Inhibition of human CSNK1D
[22] = biological target: Serine/threonine-protein kinase 3 (Homo sapiens, UniProt Q13188); experiment: Inhibition of human MST2
[23] = biological target: T1, MAP kinase-activated protein kinase 2; experiment: Inhibition of MK2 using Acam peptide as substrate incubated for 30 mins prior to substrate addition measured after 10 mins using 2 uM ATP by DELFIA assay
[24] = biological target: Testis-specific serine/threonine-protein kinase 2 (Homo sapiens, UniProt Q96PF2); experiment: Inhibition of human TSSK2
Sequence of Testis-specific serine/threonine-protein kinase 2 (Q96PF2 whole entry): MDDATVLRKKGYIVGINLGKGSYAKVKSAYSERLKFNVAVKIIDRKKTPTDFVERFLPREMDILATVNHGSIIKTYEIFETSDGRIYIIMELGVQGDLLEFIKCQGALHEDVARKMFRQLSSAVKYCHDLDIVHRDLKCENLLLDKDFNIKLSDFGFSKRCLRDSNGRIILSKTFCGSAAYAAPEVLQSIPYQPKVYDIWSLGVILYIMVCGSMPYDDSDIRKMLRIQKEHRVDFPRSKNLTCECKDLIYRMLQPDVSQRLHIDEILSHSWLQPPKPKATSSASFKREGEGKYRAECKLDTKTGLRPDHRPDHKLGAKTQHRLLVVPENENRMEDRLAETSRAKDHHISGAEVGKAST

[25] = biological target: Calcium/calmodulin-dependent protein kinase type IV (Homo sapiens, UniProt Q16566); experiment: Inhibition of human CAMK4
Sequence of Calcium/calmodulin-dependent protein kinase type IV (Q16566 whole entry): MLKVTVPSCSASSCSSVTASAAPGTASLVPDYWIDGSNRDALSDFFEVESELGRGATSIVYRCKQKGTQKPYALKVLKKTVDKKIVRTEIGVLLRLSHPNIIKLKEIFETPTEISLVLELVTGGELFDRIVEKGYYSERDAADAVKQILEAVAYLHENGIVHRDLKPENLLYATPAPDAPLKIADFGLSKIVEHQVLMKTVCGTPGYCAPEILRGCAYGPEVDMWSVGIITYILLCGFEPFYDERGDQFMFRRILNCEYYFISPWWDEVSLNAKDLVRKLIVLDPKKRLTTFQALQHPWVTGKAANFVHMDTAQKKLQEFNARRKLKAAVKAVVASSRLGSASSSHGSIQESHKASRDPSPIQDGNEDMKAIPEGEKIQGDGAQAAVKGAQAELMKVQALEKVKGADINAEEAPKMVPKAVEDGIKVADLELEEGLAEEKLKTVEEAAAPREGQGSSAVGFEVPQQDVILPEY

[26] = biological target: Inhibitor of nuclear factor kappa-B kinase subunit beta (Homo sapiens, UniProt O14920); experiment: Inhibition of human IKKB
Sequence of Inhibitor of nuclear factor kappa-B kinase subunit beta (O14920 whole entry): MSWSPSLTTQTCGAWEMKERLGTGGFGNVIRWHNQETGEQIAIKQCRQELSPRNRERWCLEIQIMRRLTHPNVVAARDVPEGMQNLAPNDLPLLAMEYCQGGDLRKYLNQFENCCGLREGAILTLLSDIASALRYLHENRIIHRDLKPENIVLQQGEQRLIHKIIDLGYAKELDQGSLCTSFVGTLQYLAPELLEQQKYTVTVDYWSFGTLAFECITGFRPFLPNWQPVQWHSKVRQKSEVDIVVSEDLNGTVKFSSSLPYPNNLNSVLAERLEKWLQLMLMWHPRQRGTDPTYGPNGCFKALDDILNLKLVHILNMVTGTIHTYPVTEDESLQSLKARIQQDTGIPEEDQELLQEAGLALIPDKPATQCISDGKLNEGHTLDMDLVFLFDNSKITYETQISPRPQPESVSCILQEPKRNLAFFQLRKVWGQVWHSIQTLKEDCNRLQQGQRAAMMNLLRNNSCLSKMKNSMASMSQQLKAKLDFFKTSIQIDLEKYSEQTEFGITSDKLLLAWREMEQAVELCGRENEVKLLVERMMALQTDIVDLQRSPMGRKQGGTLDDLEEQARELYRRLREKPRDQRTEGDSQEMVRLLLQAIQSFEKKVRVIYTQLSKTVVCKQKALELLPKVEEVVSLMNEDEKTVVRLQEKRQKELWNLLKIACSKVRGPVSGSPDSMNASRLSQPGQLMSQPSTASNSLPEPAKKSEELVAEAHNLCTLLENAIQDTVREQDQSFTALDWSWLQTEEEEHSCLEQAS

[27] = biological target: Rho-associated protein kinase 2 (Homo sapiens, UniProt O75116); experiment: Inhibition of human ROCK2
[28] = biological target: Casein kinase I isoform gamma-3 (Homo sapiens) (UniProt Q9Y6M4); experiment: Inhibition of human CK1gamma3 at 10 uM
Sequence of Casein kinase I isoform gamma-3 (Homo sapiens) (Q9Y6M4 whole entry, looked up, canonical isoform): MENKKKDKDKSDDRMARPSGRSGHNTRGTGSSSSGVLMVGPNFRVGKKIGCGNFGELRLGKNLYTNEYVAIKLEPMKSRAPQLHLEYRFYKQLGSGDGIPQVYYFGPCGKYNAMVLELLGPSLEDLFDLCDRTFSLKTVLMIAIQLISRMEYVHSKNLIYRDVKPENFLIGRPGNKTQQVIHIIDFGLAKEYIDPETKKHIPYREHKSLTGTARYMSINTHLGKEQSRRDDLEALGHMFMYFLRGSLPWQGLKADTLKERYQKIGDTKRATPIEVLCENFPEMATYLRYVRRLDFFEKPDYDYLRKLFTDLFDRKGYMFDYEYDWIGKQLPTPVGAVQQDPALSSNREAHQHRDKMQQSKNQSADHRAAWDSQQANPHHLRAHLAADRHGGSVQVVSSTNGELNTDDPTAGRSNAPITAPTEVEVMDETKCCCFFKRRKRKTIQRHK

[29] = organism: Homo sapiens; experiment: as §4; format: functional, cell-based; in short: as §3
[30] = AUC (0 to 6 hrs) in rat at 10 mg/kg, po; format: ADME, organism-based; set-up: time < 6 hr, dose 10 mg/kg, route oral; conditions: plasma
In short: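 Single oral dose of 10 mg/kg in rats. Plasma exposure is reported as AUC in nM h.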

T1 sequence (P49137 whole entry): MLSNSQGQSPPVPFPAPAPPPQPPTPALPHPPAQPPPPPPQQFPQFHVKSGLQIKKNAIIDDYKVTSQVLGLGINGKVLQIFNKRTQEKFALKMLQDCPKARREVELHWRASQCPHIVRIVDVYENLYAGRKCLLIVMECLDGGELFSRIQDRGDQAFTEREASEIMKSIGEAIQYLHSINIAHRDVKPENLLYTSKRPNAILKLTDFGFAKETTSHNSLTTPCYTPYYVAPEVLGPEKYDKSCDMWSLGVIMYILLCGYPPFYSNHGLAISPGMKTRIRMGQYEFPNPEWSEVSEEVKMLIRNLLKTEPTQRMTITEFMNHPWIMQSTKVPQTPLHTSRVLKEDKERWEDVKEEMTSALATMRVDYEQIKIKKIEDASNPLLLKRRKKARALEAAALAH

Compound | EC50 [1] [µM] | IC50 [3] [µM] | CC50 at 0.5 h [2] [µM] | further results
O=C(Nc1ccc(N2CCNCC2)cc1C(F)(F)F)c1ccc(-c2ccc(Cl)cc2)o1 | > 8 | > 20 | 18 | 
CCN(C(=O)c1ccc(-c2ccc(Cl)cc2)o1)c1ccc(N2CCNCC2)cc1 |  |  | > 8 | 
CCCN(C(=O)c1ccc(-c2ccc(Cl)cc2)o1)c1ccc(N2CCNCC2)cc1 |  |  | > 20 | 
O=C(c1ccc(-c2ccc(Cl)cc2)o1)N(Cc1ccncc1)c1ccc(N2CCNCC2)cc1 |  |  | > 8 | 
Cc1cc(Cl)ccc1-c1ccc(C(=O)Nc2ccc(N3CCNCC3)cc2)o1 | 1.4 | 5.9 | 8.8 | 
O=C(c1ccc(-c2ccc(Cl)cc2)o1)N(Cc1ccccn1)c1ccc(N2CCNCC2)cc1 [listing 1 of 2 here] |  |  | > 20 | IC50 [4]: > 20 µM; IC50 [5]: > 20 µM; IC50 [6]: > 20 µM; IC50 [7]: 4.4 µM; IC50 [8]: > 30 µM; IC50 [9]: > 20 µM; IC50 [10]: 5.7 µM; IC50 [11]: > 20 µM; IC50 [12]: 2.2 µM; IC50 [13]: 5.2 µM
CC(C)N(C(=O)c1ccc(-c2ccc(Cl)cc2)o1)c1ccc(N2CCNCC2)cc1 | 2.7 | 1.2 | > 20 | 
O=C(Nc1ccc(C2=CCNCC2)cc1)c1ccc(-c2ccc(Cl)cc2)o1 | 1.3 | 2.1 | 6.5 | 
CN(C(=O)c1ccc(-c2ccc(Cl)cc2)o1)c1ccc(N2CCNCC2)cc1 |  |  | > 20 | 
Cn1ccnc1CN(C(=O)c1ccc(-c2ccc(Cl)cc2)o1)c1ccc(N2CCNCC2)cc1 |  |  | > 20 | 
CCCCN(C(=O)c1ccc(-c2ccc(Cl)cc2)o1)c1ccc(N2CCNCC2)cc1 |  |  | 19 | 
O=C(Nc1ccc(N2CCNCC2)cc1)c1cccc(-c2ccc(Cl)cc2)n1 | 3.9 | 11 | > 10 | 
O=C(c1ccc(-c2ccc(Cl)cc2)o1)N(Cc1ccccn1)c1ccc(N2CCNCC2)cc1 [listing 2 of 2 here] |  |  |  | inhibition [7]: Dose-dependent effect; inhibition [28]: > 50%; inhibition [10]: Dose-dependent effect; inhibition [29]: Dose-dependent effect; inhibition [13]: Dose-dependent effect
O=C(Nc1ccc(N2CCC(O)CC2)cc1)c1ccc(-c2ccc(Cl)cc2)o1 |  | > 20 |  | 
Cl.O=C(c1ccc(-c2ccc(Cl)cc2)o1)N(Cc1ccccn1)c1ccc(N2CCNCC2)cc1 |  |  |  | AUC(0-t) at 6 h [30]: 2.3 µM·h
O=C(Nc1ccc(N2CCNCC2)c(F)c1)c1ccc(-c2ccc(Cl)cc2)o1 | > 3.4 | 6.7 | 16 | 

The next lines start with results.

EC50 [1] [µM] | IC50 [3] [µM] | Compound | CC50 at 0.5 h [2] [µM] | further results
> 5 | > 20 | O=C(Nc1ccc(N2CCNCC2)cc1)c1ccc(-c2cccc(Cl)c2)o1 | 13 | 
0.9 | 9.5 | O=C(Nc1ccc(N2CCNCC2)cc1)c1csc(-c2ccc(Cl)cc2)n1 | 0.9 | 
1.9 | 7.5 | O=C(Nc1ccc(N2CCNCC2)cc1)c1cc(-c2ccc(Cl)cc2)on1 | 1 | 
> 8 | 8 | O=C(Nc1ccc(N2CCNCC2)cc1)c1ccc(-c2ccccc2Cl)o1 | 15 | 
> 8 | 6.9 | O=C(Nc1ccc(N2CCNCC2)cc1)c1ccc(-c2ccc(Cl)s2)o1 | > 20 | 
1.6 | 7.6 | O=C(Nc1ccc(N2CCNCC2)cc1)c1ccc(-c2ccc(Cl)cc2Cl)o1 | 8.1 | 
20 | 6 | CN1CCN(c2ccc(NC(=O)c3ccc(-c4ccc(Cl)cc4)o3)cc2)CC1 |  | 
 | 15 | O=C(Nc1ccc(N2CCNCC2=O)cc1)c1ccc(-c2ccc(Cl)cc2)o1 |  | 
2 | 5.5 | O=C(Nc1ccc(N2CCNCC2)cc1)c1ccc(-c2ccc(Cl)cc2)o1 | > 10 | IC50 [14]: > 30 µM; IC50 [15]: 7.5 µM; IC50 [16]: > 30 µM; IC50 [17]: > 30 µM; IC50 [18]: > 30 µM; solubility [19]: > 20 µM; IC50 [20]: > 30 µM; IC50 [21]: > 30 µM; IC50 [22]: > 30 µM; IC50 [23]: 5 µM; IC50 [24]: > 30 µM; IC50 [25]: > 30 µM; IC50 [26]: > 30 µM; IC50 [27]: > 30 µM
5 | 9 | O=C(Nc1ccc(N2CCNCC2)cc1)c1ccc(-c2ccc(Cl)cc2)s1 | 8 | 
> 7.7 | 20 | O=C(Nc1ccc(N2CCNCC2)cc1)c1ccc(-c2ccc(C(F)(F)F)cc2)o1 | > 15 | 
8 | 22 | COc1ccc(-c2ccc(C(=O)Nc3ccc(N4CCNCC4)cc3)o2)cc1 |  | 
